# Laboratory results: PubChem BioAssay AID1665 (Sanford-Burnham Center for Chemical Genomics, 2009)
# The campaign covered roughly 190,000 compounds. About 590 (0.31%) were called active.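 How the source made its calls: active means nuclear translocation activity above 50% at 5 µM, with a well cell count of 50 or more; inconclusive means wells under 50 cells across six images, flagged as toxic; inactive means the rest.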 The sample as a whole holds a higher share of actives than the screen did.
# Assay: beta-catenin nuclear localization change in HeLa – imaging, HeLa cells, immunofluorescence, high-content, primary screen (AID 1665);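 on nuclear translocation activity: per-cell ratio of nuclear to cytoplasmic median beta-catenin stain intensity; plate controls were DMSO negative control for no effect and GSK-3 inhibitor IX positive control for full effect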
# Conditions: at 5 µM; cell count: HeLa beta-catenin nuclear translocation, measured here: cell count, cytotoxicity flag; nuclear translocation activity: stronger effect = higher value
# How it was run: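 Test system: human HeLa cells, native beta-catenin. Compound dosing: 5 µM primary single dose, 0.1% DMSO, 0.02–20 µM confirmation series. Incubation: compound exposure 24 h at 37°C. Detection: beta-catenin immunostaining with DAPI counterstain, 20x imaging, 6 fields/well. Read-out basis: Nuclear/cytoplasmic beta-catenin signal ratio, % activation.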
SMILES,cell count [cells],nuclear translocation activity
COc1ccc(C)c(Cn2c(-c3nonc3N)nc3ccccc32)c1,720,101% (active)
COc1ccc(Nc2cc(C)nc(-n3nc(C)cc3C)n2)cc1,451,249% (active)
O=C(N/N=C/c1cccc([N+](=O)[O-])c1)c1ccncc1,1370,-0.3% (inactive)
O=C(NN1C(=O)C2CCCCC2C1=O)c1ccco1 (stereo unspecified),1260,0.6% (inactive)
CCOc1ccc(/C(O)=C2\C(=O)C(=O)N(c3ccc(OC)cc3)C2c2ccccc2[N+](=O)[O-])cc1 (stereo unspecified),1260,-0.5% (inactive)
Cc1ccc(S(=O)(=O)N2CCCC2CO)cc1 (stereo unspecified),831,-0.4% (inactive)
CCOC(=O)c1c(NC(=O)NC(C)(C)C)sc2c1CCN(C)C2,1280,0.5% (inactive)
O=C(COc1ccccc1)N1CCN=C1SCc1cccc(F)c1,1330,0.4% (inactive)
COc1ccc(C2=NOC(C(=O)NCc3ccco3)C2)cc1OC (stereo unspecified),701,166% (active)
CC(/C=C/C1(O)C(C)CC(=O)CC1(C)C)OC1OC(CO)C(O)C(O)C1O (stereo unspecified),1080,-3% (inactive)
COC(OC)c1ccnc(SCc2ccccc2Cl)n1,1270,-2.6% (inactive)
Nc1nc(SC23CC4CC(CC(C4)C2)C3)ns1,1340,0.7% (inactive)
Cc1ccc(/C=N/NC(=S)Nc2cccc(S(=O)(=O)N(C)C)c2)o1,1210,2.8% (inactive)
CCc1nc2sc3c(Cl)ncnc3c2c2c1CCCC2,1350,-1.6% (inactive)
Cc1cc(=O)[nH]c(S)c1C#N,1290,-0.9% (inactive)
CC[C@]1(O)C[C@@H]2CN(CCc3c([nH]c4ccccc34)[C@@](C(=O)OC)(c3cc4c(cc3OC)N(C)[C@H]3[C@@](O)(C(=O)OC)[C@H](OC(C)=O)[C@]5(CC)C=CCN6CC[C@]43[C@@H]65)C2)C1,560,-2% (inactive)
Cc1cc(C)cc(OCC(=O)O/N=C(\N)Cc2ccc([N+](=O)[O-])cc2)c1,1030,-2.4% (inactive)
COC(=O)c1ccccc1N=Nc1c(C)[nH][nH]c1=O,1310,-1.6% (inactive)
Cc1ccc(C(=O)N/C(=C\c2ccco2)C(=O)NC2CCS(=O)(=O)C2)cc1 (stereo unspecified),1360,-0.2% (inactive)
Cc1ccc(C2CC(=O)NC(SCC(=O)OCc3ccccc3)=C2C#N)o1 (stereo unspecified),922,47.9% (inactive)
N/C(=N\OC(=O)CCn1cccc(C(F)(F)F)c1=O)c1ccc(OC(F)(F)F)cc1,1280,-1.4% (inactive)
CN(C)C(=O)c1coc2nc3ccccc3nc12,1300,-0.3% (inactive)
O=C(c1c(Cl)cccc1Cl)N1CCN(c2cccc3[nH]ccc23)CC1,1260,-1.5% (inactive)
COc1ccc(Nc2nc(Cl)nc(NCc3ccco3)n2)cc1,1380,3% (inactive)
CCOC(=O)CSC1=C(C#N)C(c2sccc2C)CC(=O)N1 (stereo unspecified),658,69% (active)
COc1ccc2nc(Nc3nc4ccc(NC(C)=O)cc4s3)sc2c1,875,2.8% (inactive)
C/C(=N/NC(=O)CN1CCN(S(=O)(=O)c2ccc(Br)cc2)CC1)c1ccncc1,1320,-0.5% (inactive)

SMILES,cell count [cells],nuclear translocation activity
Cc1ccccc1-c1nc(C#N)c(NCc2ccco2)o1,1080,-3.1% (inactive)
CCOc1ccccc1N1CN(Cc2ccccc2)CNC1=S,1340,-1.3% (inactive)
Cc1nc(-c2nnc(SCC(=O)Nc3cc(C(F)(F)F)cc(C(F)(F)F)c3)n2C)cs1,1370,-0.7% (inactive)
COc1ccc(CCN2C(=O)CC(N3CCC(C(N)=O)CC3)C2=O)cc1OC (stereo unspecified),1240,0.6% (inactive)
CC[C@]1(O)CC2CN(CCc3c([nH]c4ccccc34)[C@@](C(=O)OC)(c3cc4c(cc3OC)N(C=O)[C@H]3[C@@](O)(C(=O)OC)[C@H](OC(C)=O)[C@]5(CC)C=CCN6CC[C@]43[C@@H]65)C2)C1 (stereo partly specified),617,62.5% (active)
CCCc1nnc(NC(=O)c2cc(OC)cc(OC)c2)s1,878,-2.3% (inactive)
CCC1=NN2C(=N)/C(=C/c3cc(C)n(-c4ccccc4)c3C)C(=O)N=C2S1,1350,-0.8% (inactive)
O=C(O)CC1(CC(=O)Nc2cccc(C(F)(F)F)c2)CCCC1,1260,0.5% (inactive)
COc1cc(/C=C(\C#N)c2nc3c(s2)CC(C)CC3)ccc1O (stereo unspecified),1440,2.5% (inactive)
COc1ccc(CCNC(=O)C(=O)Nc2ccc3nc4n(c(=O)c3c2)CCCCC4)cc1OC,1400,0.2% (inactive)
Cc1ccc(S(=O)(=O)NC(=O)N2CCCC(C)(C)C2)cc1,1150,0.1% (inactive)
Oc1ccc(N=Cc2c(O)ccc3ccccc23)cc1,1240,-1.5% (inactive)
Cn1c(SCC(=O)N2CCOCC2)nnc1-c1ccc2ncccc2c1,1320,0.1% (inactive)
Cc1cccc(N=C2NC(=O)/C(=C/c3cn(C)c4ccccc34)S2)c1,1040,0.7% (inactive)
CC(CNS(=O)(=O)c1ccc(Br)cc1)CN(C)C (stereo unspecified),1320,0.2% (inactive)
c1csc(-c2nnc(COc3ncnc4sccc34)o2)c1,1250,2.6% (inactive)
COc1ccc(Cl)cc1C(=O)NNC(=O)c1nc2nc(C)cc(C)n2n1,1330,1.2% (inactive)
Cc1onc(NC(=O)c2ccc([N+](=O)[O-])o2)c1Br,1260,5.1% (inactive)
O=C(NCCc1c[nH]c2ccc(Cl)cc12)c1ccc([N+](=O)[O-])cc1,1380,1.3% (inactive)
COc1ccc(-c2nn(C)c(=O)c3ccccc23)cc1CNC(=O)C1CCCCC1,1350,0.1% (inactive)
O=C(NCc1ccco1)C1CCCN1S(=O)(=O)c1ccccc1C(F)(F)F (stereo unspecified),1300,-0.6% (inactive)
COc1ccc(-c2cc(C(=O)NCc3ccco3)no2)cc1OC,1220,-1.7% (inactive)
COc1ccc(NC(=O)c2cn(-c3ccccc3)nc2SC)cc1,1240,0.1% (inactive)
Nc1c(N(CCO)C(=O)C2CCCCC2)c(=O)[nH]c(=O)n1Cc1ccccc1,1350,0.2% (inactive)
COC(=O)c1cc(N2CCNCC2)nc2ccccc12,1220,1.7% (inactive)
O=C(NCC1CCCO1)c1ccccc1-c1nc(-c2ccccc2Cl)no1 (stereo unspecified),1310,0% (inactive)
